Results taken from BindingDB's records for doi:10.1021/jm990942i (University of Montpellier, 2000).

Target: Gastrin-releasing peptide receptor (Rattus norvegicus, UniProt P52500)
Test: In vitro binding affinity against bombesin / GRP receptors on rat pancreatic acini.
Outline: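 Male Wistar rat dispersed pancreatic acini (about 1 mg/mL protein) incubated 60 min at 37 °C with 20 pM (3-[125I]iodotyrosyl15)GRP and varying analogue; pellet centrifuged at 10000g, washed twice, counted. Nonspecific binding with 10 μM unlabeled BN. Specific binding as %, mean ± SD of three experiments in duplicate.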

Chain of Gastrin-releasing peptide receptor (P52500 whole entry N28S): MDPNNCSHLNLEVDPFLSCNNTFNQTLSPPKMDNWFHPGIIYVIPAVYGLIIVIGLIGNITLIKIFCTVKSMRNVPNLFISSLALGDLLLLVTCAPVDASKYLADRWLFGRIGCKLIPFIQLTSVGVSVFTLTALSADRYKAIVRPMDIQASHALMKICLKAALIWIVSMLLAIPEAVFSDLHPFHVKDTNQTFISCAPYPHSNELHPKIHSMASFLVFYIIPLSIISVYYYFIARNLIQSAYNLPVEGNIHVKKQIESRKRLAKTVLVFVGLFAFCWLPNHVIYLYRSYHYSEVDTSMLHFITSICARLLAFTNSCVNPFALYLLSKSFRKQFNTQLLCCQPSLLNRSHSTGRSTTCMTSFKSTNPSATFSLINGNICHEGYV

Compound	Ki
CC(C)CC(NC(=O)C(CC(C)C)NC(=O)C(Cc1cnc[nH]1)NC(=O)Cn1c(=O)n(CCNC(=O)C(Cc2c[nH]c3ccccc23)NC(=O)C(CCC(N)=O)NC(=O)[C@H](N)Cc2ccccc2)c(=O)c2ccccc21)C(N)=O (some centres not stated) [Bombesin analogues]	> 1 µM
CC(C)CC(NC(=O)C(CC(C)C)NC(=O)C(Cc1cnc[nH]1)NC(=O)[C@H](Cc1ccccc1)N1CC[C@H](NC(=O)C(C)NC(=O)C(Cc2c[nH]c3ccccc23)NC(=O)C(CCC(N)=O)NC(=O)[C@H](N)Cc2ccccc2)C1=O)C(N)=O (some centres not stated) [Bombesin analogues]	> 1 µM
